# Data reported in ChEMBL document CHEMBL2407071, “Exploring 4-substituted-2-thiazolylhydrazones from 2-, 3-, and 4-acetylpyridine as selective and reversible hMAO-B inhibitors” (Eur J Med Chem, 2013).
# How the values were obtained:
# [1] = molecular target: T1, Amine oxidase [flavin-containing] B (Homo sapiens, UniProt P27338); assay: Inhibition of recombinant human MAO-B assessed as oxidation of kynuramine to 4-hydroxyquinoline after 20 mins by spectrofluorometric analysis
# T1 sequence (P27338 whole entry): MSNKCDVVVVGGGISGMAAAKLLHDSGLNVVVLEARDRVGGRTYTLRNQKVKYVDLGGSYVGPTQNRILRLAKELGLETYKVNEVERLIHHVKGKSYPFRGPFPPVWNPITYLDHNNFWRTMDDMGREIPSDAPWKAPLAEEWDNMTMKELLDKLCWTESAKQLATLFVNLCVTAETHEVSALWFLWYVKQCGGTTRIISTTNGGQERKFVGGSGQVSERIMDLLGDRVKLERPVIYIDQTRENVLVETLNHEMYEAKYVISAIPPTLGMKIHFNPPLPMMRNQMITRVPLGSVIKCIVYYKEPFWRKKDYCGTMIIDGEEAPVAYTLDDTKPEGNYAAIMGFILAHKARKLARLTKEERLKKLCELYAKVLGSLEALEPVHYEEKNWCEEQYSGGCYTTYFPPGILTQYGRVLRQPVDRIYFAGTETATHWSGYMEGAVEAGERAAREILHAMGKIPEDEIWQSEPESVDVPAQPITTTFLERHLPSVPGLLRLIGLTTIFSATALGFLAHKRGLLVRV
# Method in brief: (§1)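 Enzyme from insect-cell microsomes expressing recombinant human MAO-A or MAO-B, at 0.0075 mg protein/mL, in 100 mM potassium phosphate pH 7.4 made isotonic with 20.2 mM KCl, with 4% DMSO. Kynuramine was 45 µM for MAO-A and 30 µM for MAO-B. Inhibitor range 0-100 µM, six log-spaced concentrations. Incubated 20 min at 37 °C, stopped with 2N NaOH and centrifuged. 4-Hydroxyquinoline read by fluorescence (ex 310/em 400 nm) against a calibration curve. One-site competition fit; three experiments, mean ± SD.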
# [2] = molecular target: T2, Amine oxidase [flavin-containing] A (Homo sapiens, UniProt P21397); assay: Inhibition of recombinant human MAO-A assessed as oxidation of kynuramine to 4-hydroxyquinoline after 20 mins by spectrofluorometric analysis; method in brief: as §1
# T2 sequence (P21397 whole entry): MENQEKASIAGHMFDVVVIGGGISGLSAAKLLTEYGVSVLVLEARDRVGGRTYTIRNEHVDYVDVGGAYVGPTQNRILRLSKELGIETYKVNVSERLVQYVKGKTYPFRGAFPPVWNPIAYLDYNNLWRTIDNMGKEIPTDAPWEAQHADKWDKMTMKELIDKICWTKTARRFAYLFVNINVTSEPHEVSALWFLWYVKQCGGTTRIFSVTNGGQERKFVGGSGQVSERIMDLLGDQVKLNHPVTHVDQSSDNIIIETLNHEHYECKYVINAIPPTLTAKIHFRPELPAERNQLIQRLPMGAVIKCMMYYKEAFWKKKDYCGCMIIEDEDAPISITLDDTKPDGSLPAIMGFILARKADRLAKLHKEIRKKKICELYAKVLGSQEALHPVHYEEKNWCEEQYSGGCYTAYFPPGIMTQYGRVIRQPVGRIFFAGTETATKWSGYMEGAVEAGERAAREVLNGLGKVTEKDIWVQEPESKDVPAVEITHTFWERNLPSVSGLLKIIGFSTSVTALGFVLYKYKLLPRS
# [3] = molecular target: T1, Amine oxidase [flavin-containing] B; assay: Competitive inhibition of recombinant human MAO-B using kynuramine as substrate by Lineweaver-Burk plot analysis
# [4] = molecular target: T1, Amine oxidase [flavin-containing] B; assay: Reversible inhibition of recombinant human MAO-B assessed as oxidation of kynuramine to 4-hydroxyquinoline at IC50 to 2 times IC50 up to 60 mins by spectrofluorometric analysis; conditions: 1 h
# [5] = molecular target: T1, Amine oxidase [flavin-containing] B; assay: Mixed type inhibition of recombinant human MAO-B using kynuramine as substrate by Lineweaver-Burk plot analysis
SMILES,IC50 ([1]; read-out: IC50),IC50 ([2]; read-out: IC50),IC50 [1],IC50 [2],inhibition (INH) [3],inhibition (INH) [4],inhibition (INH) [5]
C/C(=N\Nc1nc(-c2ccccc2)cs1)c1cccnc1,0.944 µM,21.3 µM,,,,,
C/C(=N/Nc1nc(-c2ccccc2)cs1)c1ccncc1,0.013 µM,2.67 µM,,,Active,Active,
C/C(=N\Nc1nc(-c2ccccc2)cs1)c1ccccn1,3.84 µM,16.6 µM,,,,,
CCOC(=O)c1csc(N/N=C(\C)c2ccncc2)n1,0.127 µM,6.63 µM,,,Active,Active,
CCOC(=O)c1csc(N/N=C(\C)c2ccccn2)n1,,,Not Active,Not Active,,,

# Results, then the compound that gave them:
IC50 ([1]; read-out: IC50),IC50 ([2]; read-out: IC50),IC50 [1],IC50 [2],inhibition (INH) [3],inhibition (INH) [4],inhibition (INH) [5],SMILES
,,Not Active,Not Active,,,,C/C(=N/Nc1nc(C)cs1)c1ccncc1
,,Not Active,Not Active,,,,C/C(=N\Nc1nc(C)cs1)c1ccccn1
13.6 µM,6.91 µM,,,,,,C/C(=N\Nc1nc(C)cs1)c1cccnc1
0.0722 µM,6.57 µM,,,,Active,Active,CCOC(=O)c1csc(N/N=C(\C)c2cccnc2)n1
